Values after ≈ are worked out from the molar mass of the structure shown. Active and inactive are the calls of the source. The rule behind the calls is not given here.
Experiments:
Bacillus subtilis [1] = test: Antibacterial activity against Bacillus subtilis TISTR 008 by 2-fold serial dilution method; format: functional, Bacillus spizizenii
In short: (§1)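 MICs determined following Clinical and Laboratory Standards Institute recommendations, reported in μg/mL.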

Staphylococcus aureus [2] = test: Antibacterial activity against Staphylococcus aureus TISTR 1466 by 2-fold serial dilution method; format: functional; in short: as §1
[3] = tested on: Staphylococcus epidermidis; test: Antibacterial activity against Staphylococcus epidermidis ATCC 12228 by 2-fold serial dilution method; format: functional; in short: as §1
Salmonella typhimurium = test: Antibacterial activity against Salmonella typhimurium TISTR 781 by 2-fold serial dilution method; format: functional, Salmonella enterica subsp. enterica serovar Typhimurium; in short: as §1
Pseudomonas aeruginosa = test: Antibacterial activity against Pseudomonas aeruginosa TISTR 292 by 2-fold serial dilution method; format: functional; in short: as §1
Staphylococcus aureus [4] = test: Antibacterial activity against Staphylococcus aureus TISTR 1466 at >128 ug/ml by 2-fold serial dilution method; format: functional, organism-based; in short: as §1
[5] = tested on: Staphylococcus epidermidis; test: Antibacterial activity against Staphylococcus epidermidis ATCC 12228 at >128 ug/ml by 2-fold serial dilution method; format: functional, organism-based; in short: as §1
Bacillus subtilis [6] = test: Antibacterial activity against Bacillus subtilis TISTR 008 at >128 ug/ml by 2-fold serial dilution method; format: functional, organism-based; conditions: Bacillus spizizenii; in short: as §1

Compound	MIC (Bacillus subtilis [1])	MIC (Staphylococcus aureus [2])	MIC [3]	MIC (Salmonella typhimurium; Salmonella enterica)	MIC (Pseudomonas aeruginosa)	Activity (Staphylococcus aureus [4])	Activity [5]	Activity (Bacillus subtilis [6])	MIC (Salmonella typhimurium; Salmonella enterica subsp. enterica serovar Typhimurium)
CC(C)=CCc1c2c(c(O)c3c(=O)c(-c4ccc(O)cc4O)coc13)C=CC(C)(C)O2	2 µg/mL (≈ 4.76 µM)	2 µg/mL (≈ 4.76 µM)	2 µg/mL (≈ 4.76 µM)	128 µg/mL (≈ 304 µM)	128 µg/mL (≈ 304 µM)				
COc1cc(OC)c(-c2coc3cc4c(c(O)c3c2=O)C=CC(C)(C)O4)cc1OC				128 µg/mL (≈ 312 µM)	128 µg/mL (≈ 312 µM)	inactive	inactive	inactive	
CN[C@H](CC(C)C)C(=O)N[C@H]1C(=O)N[C@@H](CC(N)=O)C(=O)N[C@H]2C(=O)N[C@H]3C(=O)N[C@H](C(=O)N[C@H](C(=O)O)c4cc(O)cc(O)c4-c4cc3ccc4O)[C@H](O)c3ccc(c(Cl)c3)Oc3cc2cc(c3O[C@@H]2O[C@H](CO)[C@@H](O)[C@H](O)[C@H]2O[C@H]2C[C@](C)(N)[C@H](O)[C@H](C)O2)Oc2ccc(cc2Cl)[C@H]1O [VANCOMYCIN]	0.25 µg/mL (≈ 0.173 µM)	0.25 µg/mL (≈ 0.173 µM)	0.25 µg/mL (≈ 0.173 µM)						
Oc1ccc2c(c1)OC[C@H]1c3cc4c(cc3O[C@@H]21)OCO4 [MAACKIAIN]				128 µg/mL (≈ 450 µM)	128 µg/mL (≈ 450 µM)	inactive	inactive	inactive	
CC(C)=CCc1c2c(c(O)c3c(=O)c(-c4ccc(O)cc4)coc13)C=CC(C)(C)O2 [WARANGALONE]	2 µg/mL (≈ 4.94 µM)	2 µg/mL (≈ 4.94 µM)	4 µg/mL (≈ 9.89 µM)	128 µg/mL (≈ 316 µM)	128 µg/mL (≈ 316 µM)				
CC(C)=CCc1c2c(c3occ(-c4ccc(O)cc4O)c(=O)c3c1O)C=CC(C)(C)O2	2 µg/mL (≈ 4.76 µM)	2 µg/mL (≈ 4.76 µM)	2 µg/mL (≈ 4.76 µM)	128 µg/mL (≈ 304 µM)	128 µg/mL (≈ 304 µM)				
GENTAMICIN					2 µg/mL				0.25 µg/mL
C=C(C)[C@@H]1Cc2c(cc(O)c3c2O[C@H]2COc4cc(OC)c(OC)cc4[C@H]2C3=O)O1				128 µg/mL (≈ 312 µM)	128 µg/mL (≈ 312 µM)	inactive	inactive	inactive	
CC(C)=CCOc1ccc(-c2coc3cc4c(c(O)c3c2=O)C=CC(C)(C)O4)c(O)c1				128 µg/mL (≈ 304 µM)	128 µg/mL (≈ 304 µM)	inactive	inactive	inactive	
CC(C)=CCC1=C(O)c2c(occ(-c3ccc(O)cc3O)c2=O)C(CC=C(C)C)(CC=C(C)C)C1=O	2 µg/mL (≈ 4.08 µM)	2 µg/mL (≈ 4.08 µM)	2 µg/mL (≈ 4.08 µM)	128 µg/mL (≈ 261 µM)	128 µg/mL (≈ 261 µM)				
CC(C)=CCc1c2c(c(O)c3c(=O)c(-c4ccc(O)c(O)c4)coc13)C=CC(C)(C)O2 [AURICULASIN]	8 µg/mL (≈ 19 µM)	4 µg/mL (≈ 9.51 µM)	4 µg/mL (≈ 9.51 µM)	128 µg/mL (≈ 304 µM)	128 µg/mL (≈ 304 µM)				
CC(C)=CCOc1ccc(-c2coc3cc4c(c(O)c3c2=O)C=CC(C)(C)O4)cc1				128 µg/mL (≈ 316 µM)	128 µg/mL (≈ 316 µM)	inactive	inactive	inactive	

Source: ChEMBL document CHEMBL4196148, “Antibacterial Prenylated Isoflavonoids from the Stems of Millettia extensa” (2018)
